According to ChEMBL document CHEMBL5325455, “Daphnanes diterpenes from the latex of Hura crepitans L. and their PKCζ-dependent anti-proliferative activity on colorectal cancer cells” (Bioorg Med Chem, 2023):
Activity calls are given as the source filed them. The rule behind the calls is not given here.

Legend:
[1] = target: T1, Protein kinase C zeta type (Homo sapiens) (UniProt Q05513); experiment: Activation of PKCzeta in human Caco-2 cells assessed as increase in colocalization of PKCzeta and actin in peripheral to cell aggregates at 1 ug/ml measured after 48 hrs by immunostaining analysis; type: cell-based; conditions: filed as activator, dose 1.0 µg/ml
T1 sequence (whole entry): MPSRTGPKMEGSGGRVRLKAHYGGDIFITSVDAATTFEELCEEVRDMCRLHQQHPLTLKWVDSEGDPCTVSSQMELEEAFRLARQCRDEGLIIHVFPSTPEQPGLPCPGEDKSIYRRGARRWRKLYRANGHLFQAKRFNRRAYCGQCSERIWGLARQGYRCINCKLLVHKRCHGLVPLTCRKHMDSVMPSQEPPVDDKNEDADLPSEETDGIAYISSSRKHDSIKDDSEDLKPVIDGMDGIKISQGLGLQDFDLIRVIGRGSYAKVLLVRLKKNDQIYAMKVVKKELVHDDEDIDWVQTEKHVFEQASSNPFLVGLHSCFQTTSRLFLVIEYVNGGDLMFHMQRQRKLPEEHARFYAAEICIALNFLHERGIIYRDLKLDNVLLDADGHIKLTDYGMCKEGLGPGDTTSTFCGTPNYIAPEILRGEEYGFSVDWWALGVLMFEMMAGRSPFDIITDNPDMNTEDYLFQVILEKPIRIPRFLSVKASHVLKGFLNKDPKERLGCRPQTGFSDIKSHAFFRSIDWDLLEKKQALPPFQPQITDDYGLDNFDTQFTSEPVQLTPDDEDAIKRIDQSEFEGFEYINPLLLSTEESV
Summary of the method: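 Caco-2 cells were seeded at 40 000/well and treated for 48 h as in the viability assay. They were fixed in 3.7% PFA for 20 min and permeabilised in HBSS/0.5% Triton X100/1% BSA. Anti-PKCζ (1/50) or anti-PKCα (1/200) was applied overnight at 4°C, then Alexa 488 secondary for 45 min. Phalloidin and Hoechst counterstained the cells before confocal imaging; PKCα signal was quantified by immunofluorescence.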

Caco-2 [2] = experiment: Cytostatic activity against human Caco-2 cells assessed as inhibition of cell growth at 1 ug/ml incubated for 48 hrs by MTS assay relative to control; type: functional
Summary of the method: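 Caco-2 cells were seeded at 40 000/well 48 h before dosing. Compound was diluted from a 10 mg/mL DMSO stock into medium (0.125, 0.5 or 1 µg/mL final; DMSO ≤0.01%) and added in triplicate for 48 h. Viability was read by MTS absorbance at 490 nm and expressed relative to the DMSO control.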

Zika virus = experiment: Antiviral activity against ZIKV expressing GFP reporter gene measured 24 hrs post infection; type: functional, organism-based
Summary of the method: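 Cells in 96-well plates were exposed to serial concentrations starting at 50 µg/mL and infected with GFP-reporter Zika virus at MOI 1. At 24 h post-infection, cells were fixed in 3.7% PFA and GFP-positive cells were counted by flow cytometry.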

Caco-2 [3] = experiment: Cytostatic activity against human Caco-2 cells assessed as reduction in cell growth at 1 ug/ml preincubated for 15 mins with PD0325901 followed by compound addition and measured after 48 hrs by MTS assay; type: functional, cell-based; conditions: dose 1.0 µg/ml
Summary of the method: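 Caco-2 cells were pretreated with 0.5 µM PD0325901 for 15 min, then given compound at 1 µg/mL for 48 h. Viability was measured by MTS at 490 nm; n=3, t-test versus DMSO.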

[4] = target: Protein kinase C delta type (Homo sapiens) (UniProt Q05655); experiment: Inhibition of PKCdelta in human Caco-2 cells assessed as reduction in protein phosphorylation at Ser664 residue at 1 ug/ml preincubated for 15 mins with PKCalpha inhibitor, Go6976 followed by compound addition and measured after 48 hrs by Western blot analysis; type: cell-based; conditions: dose 1.0 µg/ml
Summary of the method: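 Caco-2 cells were given 0.2 µM Gö6976 for 15 min, then compound at 1 µg/mL for 48 h. Lysates (30 µg protein) were blotted for pSer664-PKCδ and total PKCδ with actin loading control, and the pSer664/total PKCδ ratio was quantified. Data are from one experiment.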

[5] = target: Protein kinase C delta type (Homo sapiens) (UniProt Q05655); experiment: Inhibition of PKCdelta in human Caco-2 cells assessed as reduction in protein phosphorylation at Ser664 residue at 1 ug/ml incubated for 48 hrs by Western blot analysis; type: cell-based; conditions: dose 1.0 µg/ml

Sequence of Protein kinase C delta type (Homo sapiens) (Q05655 whole entry, looked up): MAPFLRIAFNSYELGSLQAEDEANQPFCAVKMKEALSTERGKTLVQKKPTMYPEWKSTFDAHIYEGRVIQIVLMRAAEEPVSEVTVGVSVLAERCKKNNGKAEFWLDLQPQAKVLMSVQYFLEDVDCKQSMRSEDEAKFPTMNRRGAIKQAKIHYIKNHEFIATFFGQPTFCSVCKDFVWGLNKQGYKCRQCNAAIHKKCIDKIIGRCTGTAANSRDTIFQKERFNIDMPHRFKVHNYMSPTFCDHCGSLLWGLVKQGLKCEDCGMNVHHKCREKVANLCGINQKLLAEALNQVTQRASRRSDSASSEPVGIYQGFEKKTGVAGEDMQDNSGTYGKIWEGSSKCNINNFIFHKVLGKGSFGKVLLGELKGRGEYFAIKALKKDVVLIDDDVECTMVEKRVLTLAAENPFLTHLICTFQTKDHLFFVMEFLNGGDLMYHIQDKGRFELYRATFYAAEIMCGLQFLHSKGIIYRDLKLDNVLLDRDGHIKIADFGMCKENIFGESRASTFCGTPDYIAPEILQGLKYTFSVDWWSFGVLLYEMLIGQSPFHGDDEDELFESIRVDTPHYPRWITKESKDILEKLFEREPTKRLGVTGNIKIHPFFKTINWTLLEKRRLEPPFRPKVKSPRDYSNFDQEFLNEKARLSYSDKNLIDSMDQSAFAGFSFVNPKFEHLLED

Row | Structure (SMILES) | Activity [1] | inhibition at 1 µg/mL (Caco-2 [2]) | IC50 (Zika virus) | Activity (Caco-2 [3]) | inhibition [4] | inhibition [5]
1 | C=C(C)[C@]12C[C@@H](C)[C@@]34O[C@](/C=C/[C@@H]5O[C@H]5CCCCCCCCC)(O[C@@H]1[C@@H]3[C@@H]1O[C@]1(CO)[C@@H](O)[C@]1(O)C(=O)C(C)=C[C@H]14)O2 | Active | 30% |  |  |  | 
2 | C=C(C)[C@]12C[C@@H](C)[C@@]34O[C@](/C=C/C=C/CCCCCCCCC)(O[C@@H]1[C@@H]3[C@@H]1O[C@]1(CO)[C@@H](O)[C@]1(O)C(=O)C(C)=C[C@H]14)O2 |  |  | > 50 µM | inactive | Active | Active
